The results in this text go back to ChEMBL document CHEMBL3596096, “Synthesis and biological evaluation of quinones derived from natural product komaroviquinone as anti-Trypanosoma cruzi agents” (Bioorg Med Chem Lett, 2015).

The term IC50 denotes the point on the concentration scale where inhibition reaches its midpoint.

Experiment [1] has as its system Trypanosoma cruzi. Kind of experiment: Antitrypanosomal activity against trypomastigotes stage of Trypanosoma cruzi infected in human HT1080 cells assessed as inhibition of parasite growth after 24 hrs by microscopic analysis. The class given is functional, organism-based. The following applies: HT-1080, 24 h. In short, it runs like this:
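Trypomastigotes suspended in DMEM and incubated 24 h with a range of compound concentrations or vehicle (0.1% ethanol). Live parasites were counted microscopically, and the IC50 was determined from the concentration series.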

In a further experiment the test system is HT-1080. Put plainly: Induction of reactive oxygen species formation in human HT1080 cells at 10 to 50 µM by fluorometric analysis. The class given is functional, cell-based. The following applies: […]. In short, it runs like this:
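Intracellular ROS in host HT1080 cells was measured with an intracellular ROS assay kit, read out as fluorescence intensity (RFU). H2O2 and benznidazole were included for comparison.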

The subject of experiment [2] is Trypanosoma cruzi. Put plainly: Antitrypanosomal activity against trypomastigotes stage of Trypanosoma cruzi infected in human HT1080 cells assessed as inhibition of parasite growth at 10 uM after 24 hrs by microscopic analysis. The class given is functional, organism-based. The following applies: HT-1080. Put shortly:
(§1)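 Trypomastigotes suspended in DMEM and exposed 24 h to a single compound concentration, alongside vehicle (0.1% ethanol) control and benznidazole. Live parasites were counted microscopically. Values are the mean of four independent experiments, with significance versus control by two-tailed unpaired Student's t-test.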

The test system of experiment [3] is Trypanosoma cruzi. Put plainly: Antitrypanosomal activity against trypomastigotes stage of Trypanosoma cruzi infected in human HT1080 cells assessed as inhibition of parasite growth at 1 uM after 24 hrs by microscopic analysis. The class given is functional, organism-based. The following applies: HT-1080. In short, it runs like this:
as §1

Structures are written as SMILES. Activity calls are given as the source filed them. No cut-off for these calls is given here.

Take `COC1=C(C(C)C)C(=O)C=C(CC(O)(Cn2cncn2)c2ccc(F)cc2F)C1=O` (centres undefined): in the experiment with Trypanosoma cruzi [1], the 50% inhibitory concentration (IC50) came to 540 nM. In addition, the result with HT-1080 was Active.

`COc1c(C[C@@]23CCCC(C)(C)[C@@H]2CC(=O)O3)c(I)c(OC)c(C(C)C)c1OC`: the “growth inhibition (GI)” value in the experiment on Trypanosoma cruzi [2] is “inactive”. The same measure, in the same setting: with `COc1c2c(c(OC)c(C(C)C)c1OC)C1(O)C[C@H]3C(C)(C)CCC[C@@]3(C2)O1` the entry was “inactive”.

Turning to `COC1=C(C(C)C)C(=O)C=C(Cn2cnc([N+](=O)[O-])c2)C1=O`, the IC50 in the experiment with Trypanosoma cruzi [1] is > 10000 nM. Regarding `COC(=O)C[C@@H]1C(Cc2cc(OC)c(C(C)C)c(OC)c2OC)=CCCC1(C)C`, the “growth inhibition (GI)” value with Trypanosoma cruzi [2] was “inactive”.

`COC1=C(C(C)C)C(=O)C=C(C[C@@]23CCCC(C)(C)[C@@H]2CC(=O)O3)C1=O`: the “growth inhibition (GI)” value in the experiment on Trypanosoma cruzi [2] and in the experiment on Trypanosoma cruzi [3] was “Active” throughout. With `COC1=C(C(C)C)C(=O)C=C(CN2C(=O)CCc3ccccc32)C1=O`, the 50% inhibitory concentration (IC50) with Trypanosoma cruzi [1] was found to be 2000 nM. Still for that read-out and setting: with `CCCCCCCC1=CC(=O)C(C(C)C)=C(OC)C1=O` the figure was > 10000 nM; with `COC1=C(C(C)C)C(=O)C=C(COc2cccnc2)C1=O`, > 10000 nM. The same measure, in the same setting: under `COC1=C(C(C)C)C(=O)C=C(COC(Cn2cncn2)c2ccc(F)cc2F)C1=O` (centres undefined) stands 300 nM. Turning to `COC1=C(C(C)C)C(=O)C=C(CN2CCCC2=O)C1=O`, the concentration for half-maximal inhibition (IC50) in the experiment on Trypanosoma cruzi [1] is > 10000 nM.

For `COC1=C(C(C)C)C(=O)C2=C(C[C@@]34CCCC(C)(C)[C@@H]3C[C@]2(O)O4)C1=O` [KOMAROVIQUINONE], the “growth inhibition (GI)” value with Trypanosoma cruzi [2] and in the experiment on Trypanosoma cruzi [3] was “Active” each time. Also, in the experiment on Trypanosoma cruzi [1], the IC50 was found to be 250 nM. Also, in the experiment on HT-1080, the result was Active. Regarding `COC1=C(C(C)C)C(=O)C=C(CN(C)C(=O)c2ccccc2)C1=O`, the IC50 in the experiment on Trypanosoma cruzi [1] was > 10000 nM. Same read-out and setting: under `COC1=C(C(C)C)C(=O)C=C(COC2CCCCC2)C1=O` stands > 10000 nM. Still for that read-out and setting: under `COC1=C(C(C)C)C(=O)C=C(Cn2cncn2)C1=O` stands 9800 nM; under `COC1=C(C(C)C)C(=O)C=C(CC(C)(C)O)C1=O`, > 10000 nM. Same read-out and setting: under `COC1=C(C(C)C)C(=O)C=C(CN(C(=O)C2CCCCC2)C2CCCCC2)C1=O` stands 2400 nM; under `COC1=C(C(C)C)C(=O)C=C(COC(C)C)C1=O`, > 10000 nM; under `COC1=C(C(C)C)C(=O)C=C(CC2CCCCC2)C1=O`, > 10000 nM. Turning to `COC1=C(C(C)C)C(=O)C=C(CC2(O)CCCCC2)C1=O`, the IC50 in the experiment with Trypanosoma cruzi [1] turned out to be 590 nM.

As for `COC1=C(C(C)C)C(=O)C=C(CNC(=O)C2CCCCC2)C1=O`, the IC50 in the experiment with Trypanosoma cruzi [1] was 330 nM. `O=C(Cn1ccnc1[N+](=O)[O-])NCc1ccccc1` [BENZNIDAZOLE]: the 50% inhibitory concentration (IC50) in the experiment on Trypanosoma cruzi [1] came out at 6800 nM. Also, the result in the experiment with HT-1080 was Active.

As for `COC1=C(C(C)C)C(=O)C=C(CN(C)C(=O)C2CCCCC2)C1=O`, in the experiment on Trypanosoma cruzi [1], the IC50 is 1100 nM. For `COC1=C(C(C)C)C(=O)C(C(C)(C)O)=C(C)C1=O`, the “growth inhibition (GI)” value with Trypanosoma cruzi [2] and with Trypanosoma cruzi [3] was “Active” throughout. `COC1=C(C(C)C)C(=O)C=C(COc2ccccc2)C1=O`: the IC50 in the experiment with Trypanosoma cruzi [1] was > 10000 nM. In the case of `COc1cc(C[C@@]23CCCC(C)(C)[C@@H]2CC(=O)O3)c(OC)c(OC)c1C(C)C`, in the experiment on Trypanosoma cruzi [2], the “growth inhibition (GI)” value is “inactive”. With `COC1=C(C(C)C)C(=O)C=C(Cc2ccccc2)C1=O`, the IC50 in the experiment with Trypanosoma cruzi [1] is > 10000 nM.
